CSC inhib = blocks cancer stem cells | inhibition, % at 7.5 µM | 1.1% of 300,000 active | cancer stem cell-like cells viability, luminescence; in the data active means inhibition above about 75%; tested in HMLE shEcad cells
XBP1 UPR activ = activators of adaptive arm of unfolded protein response (XBP1). 0.33% of 330,000 active. activation, % at 20 µM. AID 463104. CHO-XBP1 luciferase reporter, IRE1-XBP1 UPR activation, luminescence; percent of tunicamycin response, DMSO as zero;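 active means versus positive control, 20 µM dose yields 30% or more activation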
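Signal: luciferase luminescence; Assay system: CHO-XBP1 luciferase reporter cells; Amount: one thousand reporter cells per well; Dosing: 20 µM single concentration, DMSO 1%; Benchmarks: high control tunicamycin 10 µg/mL final, low control DMSO vehicle only; Schedule: 6 h compound exposure at 37 °C, 5% CO2; Evaluation: percent activation relative to tunicamycin reference.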
SKKanGAS inh = SKKanGAS growth inhibition; S. pyogenes SKKanGAS, kanamycin growth, BacTiter-Glo, 6 h; inhibition, % at 7.5 µM; 1.3% of 300,000 active; AID 1662;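 active means mean replicate score, as percent of positive control median, at least 50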;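 further: strain carries kanamycin resistance gene driven by streptokinase promoter and grows in 40 µg/ml kanamycin; loss of luminescence reflects streptokinase promoter inhibition or plain growth inhibition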
Mdm2 MdmX PPI = disrupts the human Mdm2-MdmX interaction; SaOS-2 split-luciferase Mdm2/MdmX complementation, luminescence; 3% of 330,000 active; inhibition, % at 8 µM; O15151+Q00987; AID 485346;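 active means inhibition of at least 50% at 8 µM in the primary screen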
Target sequence (O15151 whole entry, looked up): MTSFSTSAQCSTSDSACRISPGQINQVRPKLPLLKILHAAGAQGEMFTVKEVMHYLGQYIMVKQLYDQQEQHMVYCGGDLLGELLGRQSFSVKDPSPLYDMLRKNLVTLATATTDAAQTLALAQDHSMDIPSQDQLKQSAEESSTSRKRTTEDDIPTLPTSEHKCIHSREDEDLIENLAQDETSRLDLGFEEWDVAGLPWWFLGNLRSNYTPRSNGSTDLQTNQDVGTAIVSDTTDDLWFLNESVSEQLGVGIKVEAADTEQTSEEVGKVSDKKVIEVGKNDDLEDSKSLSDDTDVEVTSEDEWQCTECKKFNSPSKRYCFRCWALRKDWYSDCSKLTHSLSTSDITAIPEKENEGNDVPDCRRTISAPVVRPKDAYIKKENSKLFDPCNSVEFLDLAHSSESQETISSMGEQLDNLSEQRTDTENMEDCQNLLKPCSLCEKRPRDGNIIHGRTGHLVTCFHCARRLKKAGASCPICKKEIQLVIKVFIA
Target sequence (Q00987 whole entry, looked up): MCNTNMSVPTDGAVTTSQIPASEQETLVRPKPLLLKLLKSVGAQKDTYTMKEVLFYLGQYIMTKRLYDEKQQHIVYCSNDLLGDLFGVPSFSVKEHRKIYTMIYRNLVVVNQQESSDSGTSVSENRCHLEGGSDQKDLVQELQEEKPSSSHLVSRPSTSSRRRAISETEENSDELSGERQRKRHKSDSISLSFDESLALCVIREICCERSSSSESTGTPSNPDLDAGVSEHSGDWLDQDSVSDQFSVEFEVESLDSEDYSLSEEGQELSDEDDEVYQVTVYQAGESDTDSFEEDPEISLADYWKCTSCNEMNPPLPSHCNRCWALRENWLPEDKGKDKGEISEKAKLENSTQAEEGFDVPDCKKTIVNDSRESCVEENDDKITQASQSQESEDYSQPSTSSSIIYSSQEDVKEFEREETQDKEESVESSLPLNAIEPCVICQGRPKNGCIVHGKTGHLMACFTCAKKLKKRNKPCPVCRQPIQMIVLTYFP
UPR CHOP act = apoptotic UPR (CHOP) activation; activation, % at 10 µM; CHO-CHOP luciferase reporter, luminescence; percent of tunicamycin response over DMSO baseline; 0.34% of 330,000 active; AID 449763;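 active means at 10 µM dose, activation of 40% or more, normalized to positive control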
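Material: CHO-CHOP cells, stable luciferase reporter of PERK-eIF2a-CHOP signalling; quantity: 500 reporter cells seeded per well; buffer or medium: F12 medium containing 10% fetal bovine serum; compound: one dose, 10 µM in 0.5% DMSO; incubation: 6 h compound treatment, 37 °C; measured by: Steady-Glo luciferase luminescence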
Beta cell apopt = blocks beta cell apoptosis. 0.8% of 300,000 active. protection from apoptosis, % (test concentration not listed). INS-1E cytokine-induced death, ATP luminescence, 48 h; percent of positive-control rescue, neutral wells zero;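 active means Every replicate reaches about 75%, or at least half do and their mean reaches it too, limit read from the data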;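 further: higher means more ATP so stronger rescue from cytokine killing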
Mdm2 MdmX conf = human Mdm2/MdmX binding inhibition, confirmed | shares compounds with Mdm2 MdmX PPI | luminescent assay | inhibition, % at 8 µM | 55% of 10,000 active | AID 489028; in the data active means inhibition above about 40%
FLuc counter = inhibits full-length luciferase, flagging false Mdm2/MdmX hits; shares compounds with Mdm2 MdmX PPI; SaOS-2 full-length luciferase counterscreen, luminescence; inhibition, % at 8 µM; 77% of 6,200 active; AID 504607;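 active means mean inhibition at 8 µM reaching about 37%, which flags the compound as non-specific, limit read from the data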;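 further: p53-null SaOS-2 cells with luciferase driven by a doxycycline-inducible promoter; compound on cells about two nights before reading with doxycycline added after day one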
Of the large screens only hits and unclear results are named; the others gave an inactive call (follow-up assays come after a bar, where shown). This is a sample that favours compounds with a hit; in the whole collection about 4.8% have one here.

O=C(N/N=C/c1coc2ccc(Cl)cc2c1=O)c1ccncc1	Mdm2 MdmX PPI 59.5 | Mdm2 MdmX conf 44.5 | FLuc counter 63.3
COc1cccc(/C=N/NC(=O)c2nc(-c3ccccc3)cc(-c3ccccc3)n2)c1O	Mdm2 MdmX PPI 51 | Mdm2 MdmX conf inactive
CCc1ccc(NC(=O)C2CCN(S(=O)(=O)c3ccc4c(c3)CC(C)N4C(C)=O)CC2)cc1 (stereo unspecified)	none
CCCC(=NCCc1c(C)[nH]c2ccccc12)C1=C(O)CC(c2ccccc2)CC1=O (stereo unspecified)	Mdm2 MdmX PPI 52 (no result: CSC inhib) | Mdm2 MdmX conf 53 | FLuc counter 55
O=C(/C=C/c1ccccc1Cl)c1ccc(O)cc1	Mdm2 MdmX PPI 55 | Mdm2 MdmX conf inactive
O=C(O)CCN1C(=O)C2C3C=CC(C2C1=O)C1C(=O)N(CCC(=O)O)C(=O)C31 (stereo unspecified)	none
COc1ccccc1NC(=O)c1c[nH]c2ccccc12	none
Cc1cccc(OCCNC(=O)c2cccc(Oc3ccc(C(F)(F)F)cc3[N+](=O)[O-])c2)c1	CSC inhib inconclusive
COC(=O)c1ccc(-n2c(C)cc(C(=O)CSc3ccc(NC(C)=O)cc3)c2C)cc1	none (no result: Beta cell apopt)
COc1ccc(CCN2CC(C(=O)N3CCCCCC3)CCC2=O)cc1 (stereo unspecified)	none (no result: Beta cell apopt)
COc1ccc(N2C(=NC(=O)CCC3CCCC3)SC3CS(=O)(=O)CC32)cc1 (stereo unspecified)	none
Cc1ccc(S(=O)(=O)CCC(=O)OCC(=O)c2cc(C)n(C)c2C)cc1	none (no result: CSC inhib, SKKanGAS inh)
Cc1nc(N2CCN(C)CC2)c2c(C)c(C(=O)Nc3ccc(C)c(F)c3)sc2n1	Mdm2 MdmX PPI 50.2 | Mdm2 MdmX conf inactive
O=c1c2cnn(-c3ccccc3)c2ncn1Cc1ccco1	none
CC(C)Cn1c(N)c(C(=O)COC(=O)Cc2cccc(C(F)(F)F)c2)c(=O)n(C)c1=O	none
Cc1cccc(C(=O)N[C@H](C(=O)NCCc2ccc(Cl)cc2)C(C)C)c1	none
COc1cccc(NC(=O)CN(C)S(=O)(=O)/C=C/c2ccccc2)c1	none (no result: CSC inhib, SKKanGAS inh)
NC(N)=N/N=C/c1cc([N+](=O)[O-])ccc1O	none
COc1cccc(NC(=O)CSc2nnc3ccc(-c4ccncc4)nn23)c1	none (no result: CSC inhib, Beta cell apopt)
Cc1ccc(O)c(C(=O)c2cnc3c(c2)CN(CCC(C)C)C(=O)N3)c1	Mdm2 MdmX PPI 54 | Mdm2 MdmX conf inactive
COC(=O)C[C@H]1c2cc(F)cc(F)c2S(=O)(=O)N1C1CCN(Cc2ccccc2)CC1	none
Cc1ccc(C(=O)CN2C(=O)c3ccccc3S2(=O)=O)cc1	Mdm2 MdmX PPI 98.4 | Mdm2 MdmX conf 95.7 | FLuc counter inactive
COc1ccc(-n2c(SCC(=O)Nc3ncc(Cl)cc3Cl)nc3ccccc32)cc1	Mdm2 MdmX PPI 91 | Mdm2 MdmX conf 74 | FLuc counter inactive
Cc1ccc(NC(=S)NCc2ccc(F)cc2)cc1	none (no result: Beta cell apopt)
COc1ccc(Cl)c2sc(NC(=O)C3=COCCO3)nc12	Mdm2 MdmX PPI 54 | Mdm2 MdmX conf inactive
CC(C)[C@H](NC(=O)c1ccco1)C(=O)N(C)Cc1ccc(C(F)(F)F)cc1	none
Cc1cc(C)c2sc(N(CCCN(C)C)C(=O)c3ccc(S(=O)(=O)N(C)C4CCCCC4)cc3)nc2c1	Mdm2 MdmX PPI 97 (no result: Beta cell apopt) | Mdm2 MdmX conf 48 | FLuc counter 79
COc1cccc(C(=O)NNC2=C(C(=O)C(F)(F)F)CCC2)c1	none
O=C(CCl)N1CCCC1c1ccc2c(c1)OCCO2 (stereo unspecified)	Mdm2 MdmX PPI 75 | Mdm2 MdmX conf inactive | FLuc counter 43

Bioassay records: PubChem BioAssay, several laboratories
